Screening results (PubChem BioAssay)
The list is not random: actives were taken first. Their share in the collection is about 8.2%.
RORa activator – activators of orphan receptor RORA, primary screen, cell-based, luminescence. Nuclear receptor ROR-alpha (Homo sapiens), P35398. CHO-K1 Gal4-RORA LBD luciferase reporter; percent increase over mock-subtracted basal signal. activation, % at 10 µM. hit rate 1.5% among 65,000. AID 560, 2006;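 active = activation above the mean of all tested compounds plus 3 SD, cut at about 49% in these data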;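 also: 0% = DMSO-treated RORA cells and 100% = added signal equal to DMSO minus mock-transfected cells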
M1 agonist – M1 muscarinic receptor agonists, primary screen, CHO-M1 cells, Fluo-4 calcium, agonist mode; B-score at 10 µM; Fluo-4 calcium fluorescence; hits give high values; Muscarinic acetylcholine receptor M1; hit rate 3% among 64,000;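 active = fluorescence rise, raw or as B-score row- and column-corrected plate score, outside the 99.7% band of its plate's samples, either direction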
HePTP inhibitor – inhibitors of human HePTP phosphatase, primary screen, biochemical, absorbance, leukemia target; Tyrosine-protein phosphatase non-receptor type 7 (Homo sapiens), P35236; recombinant HePTP phosphatase activity, OD absorbance; inhibition, % at 20 µM; hit rate 0.64% among 110,000; AID 521, 2006; in the data active = inhibition above about 50%;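 also: plate controls were vehicle for no effect and reference inhibitor for full effect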
M1 antag – antagonists of rat M1 muscarinic receptor | Muscarinic acetylcholine receptor M1 (Rattus norvegicus), P08482 | CHO-M1 cells, Fluo-4 calcium, ACh EC80 antagonist mode; hits give low values | B-score at 10 µM | hit rate 3.4% among 64,000 | AID 628, 2007;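 active = calcium fluorescence response, raw or row-and-column corrected B-score, differing from the plate sample mean either way at a set confidence level, mostly lower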
D1 allo mod – D1 CRE-luciferase signal change, two-sided – cell-based, HEK293 D1, dopamine EC30, D1 allosteric modulator project, primary screen; B-score at 10 µM; D(1A) dopamine receptor (Homo sapiens), P21728; hit rate 5.9% among 58,000; dopamine EC30 potentiation; actives deviate in either direction;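 active = luminescence count or its row- and column-corrected plate score outside the 99.7% band of the plate's sample wells, on either side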
Target sequence (P21728 whole entry, looked up): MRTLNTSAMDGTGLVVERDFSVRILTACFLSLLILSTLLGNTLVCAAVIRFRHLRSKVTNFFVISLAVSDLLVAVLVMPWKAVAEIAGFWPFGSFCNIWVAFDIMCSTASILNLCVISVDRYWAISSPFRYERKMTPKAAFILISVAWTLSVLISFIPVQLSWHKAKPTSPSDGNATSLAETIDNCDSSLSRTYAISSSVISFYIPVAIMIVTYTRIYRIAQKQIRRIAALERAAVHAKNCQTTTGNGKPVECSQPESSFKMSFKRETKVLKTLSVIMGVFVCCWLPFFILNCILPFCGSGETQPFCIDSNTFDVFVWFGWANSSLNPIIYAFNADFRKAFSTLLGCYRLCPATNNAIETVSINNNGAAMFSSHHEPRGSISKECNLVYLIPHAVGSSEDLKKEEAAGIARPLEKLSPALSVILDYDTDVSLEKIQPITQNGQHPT
SF-1 act – activators of human SF-1, primary screen, cell-based, CHO-K1, Gal4-SF-1 LBD, luciferase luminescence; hit rate 1.9% among 65,000; activation, % at 10 µM; Steroidogenic factor 1 (Homo sapiens), Q13285; CHO-K1 Gal4-SF-1 LBD luciferase reporter; % increase over DMSO SF-1-specific signal;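 active = activation above the mean activation of all tested compounds plus 3 SD, cut at about 50% in these data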
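Test system: CHO-K1 cells with Gal4–hSF-1 LBD chimera plus Gal4-driven luciferase; Input: 4,000 cells/well; Compound: 10 µM only; Times: 20 h compound treatment, 37 °C; Measured by: steady-glow luciferase luminescence, read after 15 min reagent incubation; Measure: percent activation versus DMSO; Control set: DMSO and mock-transfected background; Replicates: one test per compound.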
M1 antag conf – rat M1 muscarinic receptor antagonists, confirmation, CHO cells, Fluo-4 calcium, duplicate; shares compounds with M1 antag; ACh EC80 antagonism; hits give low values; calcium response (max-min fluorescence) at 10 µM; hit rate 43% among 1,700; AID 677, 2007;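 active = calcium response below the same-plate mean of wells given acetylcholine alone at its 80%-effect dose, minus 3 SD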;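 also: raw fluorescence intensity difference in arbitrary instrument units and not normalized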
mGluR4 antag – human mGluR4 response to M1 antagonist hits, M1 allosteric modulator project, cell-based, antagonist mode, secondary assay 1; CHO-mGluR4 calcium flux, Fluo-4 fluorescence, glutamate EC80; hits give low values; shares compounds with M1 antag; hit rate 0.9% among 1,700; AID 678, 2007; fluorescence response (max-min) at 10 µM;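 active = fluorescence response below the plate's average for near-maximal glutamate wells, less 3 SD of those wells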;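 also: raw unnormalized fluorescence span taken in the window right after glutamate addition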
* hit, by the source's call; / = no result given.

SMILES	RORa activator	M1 agonist	HePTP inhibitor	M1 antag	D1 allo mod	SF-1 act	M1 antag conf	mGluR4 antag
O=C(NCCCN1CCN(Cc2ccccc2)CC1)C1CCN(c2nnc(-n3cccc3)s2)CC1	1	0.05	-3	-6.9*	-2	4	419*	181
CCOc1ccc2nc(SCC(=O)Nc3ccc(OC)cc3OC)sc2c1	/	/	7	/	/	/	/	/
O=C1CC(c2ccc(Cl)c(Cl)c2)CC(O)=C1C=NCCN1CCNCC1 (stereo not drawn)	5	0.21	-12	-13*	-1.4	-12	173*	238
CCOc1ccc(NC2=CC(=O)CC(c3ccccc3)C2)cc1 (stereo not drawn)	/	/	3	/	/	/	/	/
Fc1ccc(NC(=S)Nc2ccccn2)cc1	/	/	-9	/	/	/	/	/
CN1CCN(CC(=O)N2c3ccccc3C(=O)Nc3cccnc32)CC1	-27	/	8	/	1.7	-11	/	209
O=C(c1cccs1)N1CCN(C2CCN(Cc3ccccc3)CC2)CC1	-13	-1.5	6	-4.8*	0.14	5	443*	276
Cc1nnc(SCC(=O)N2CCC(Cc3ccccc3)CC2)n(N)c1=O	3	-0.11	/	-3*	-0.76	6	559	231
COc1ccc(Oc2c(C)oc3c(CN(C)C)c(O)ccc3c2=O)cc1	-17	0.43	7	-7.5*	/	0	371*	182
O=C(O)C=C1C2CC3CC(C2)CC1C3	-22	-0.25	-1	-0.038	0.4	-5	/	/
CCCn1c2c(c(O)c(C(=O)Nc3nccs3)c1=O)CCCC2	4	0.48	-4	-0.0012	/	-9	/	/
N#Cc1c(NCc2ccccc2)ccnc1NCc1cccnc1	6	-0.08	2	-4.3*	-0.45	-33	441*	262
COc1ccc(C2(CN(C(C)=O)C(C)=O)CCCC2)cc1OC	6	-0.95	3	-14*	0.39	-3	546	197
CCOc1ccc(-c2nc(=S)[nH][nH]2)cc1	26	1.5	10	-5.2*	-0.27	34	638	242
CN1CCN(CCCNC(=O)c2cn(C3CCCCC3)c(=O)c3c2c2ccccc2n3C)CC1	2	-0.44	11	0.36	-0.065	-10	/	/
COC(=O)C1=C(N)OC2=C(C(=O)CCC2)C1c1ccc(OC)cc1 (stereo not drawn)	/	/	10	/	/	/	/	/
c1coc(Cn2c(SCc3nc4ccccc4[nH]3)nnc2-c2cnccn2)c1	5	-0.085	8	0.66	-0.003	-3	/	/
CN(CCC#N)C(=O)COC(=O)c1ccc(Cl)c(S(N)(=O)=O)c1	-4	0.32	10	-12*	0.79	1	642	226
CCOC(=O)c1c(C)nc(-c2ccccc2)nc1NC(C)=O	25	-0.24	17	-0.089	0.58	26	/	/
CCN(CC)S(=O)(=O)c1cccc(C(=O)Nc2ccc(Cl)cc2)c1	/	/	2	/	/	/	/	/
COc1cccc(C(=O)Nc2ccc(C(=O)O)cc2)c1	-24	-0.54	6	-0.4	-0.59	-8	/	/
CC1C2CC(CC1(C)C)N(C(=O)Nc1ccc3nccnc3c1)C2 (stereo not drawn)	-5	0.77	-3	-0.44	0.48	2	/	/
C=CCOc1ccc2c(C)cc(=O)oc2c1C	/	/	4	/	/	/	/	/
Cc1c(N(C)C)nc2ccccc2c1N	-10	0.025	7	-2.3*	-0.84	-7	610	231
CC(=O)N(c1c(C)n(C)n(-c2ccccc2)c1=O)C1(C(=O)NC2CCCC2)CCCCC1	38	/	-8	/	-0.12	-14	/	/
SMILES	RORa activator	M1 agonist	HePTP inhibitor	M1 antag	D1 allo mod	SF-1 act	M1 antag conf	mGluR4 antag
O=C(NCc1cccnc1)c1c[nH]c2cc3c(cc2c1=O)OCCO3	25	0.9	5	-0.18	-1.2	47	/	/
COc1ccc(N2CCN(C(CNC(=O)C3CCCCC3)c3cccnc3)CC2)cc1 (stereo not drawn)	-9	-1.3	6	-2.9*	-0.41	16	634	244
OC(COc1ccc(C2C=CCC2)cc1)CN1CCCCC1 (stereo not drawn)	-11	-1.1	-1	-4.1*	-0.78	2	422*	246
CCOc1ccc2nc(NC(=O)COC)sc2c1	7	-0.54	-4	-0.0038	-1.3	15	/	/
O=C(c1ccccc1Cl)N1CCCC(c2nc3c(nnn3Cc3ccccc3)c(=O)[nH]2)C1 (stereo not drawn)	0	-0.22	-1	-0.34	1.4	-2	/	/
CC1(C)CC2CC(C)(CN2CC(=O)C(C#N)c2ccccc2)C1 (stereo not drawn)	-11	-0.0092	-13	-0.17	-0.39	3	/	/
COCc1cc(C)nc(SCC(=O)Nc2cccc3cccnc23)c1C#N	13	0.42	-3	-3.9*	0.66	7	643	215
O=C(CCn1nc(-c2ccc(Cl)cc2)ccc1=O)N1CCN(c2ccccn2)CC1	8	1.3	8	-3*	2.2	-1	584	247
CNc1nc(N)c(C(=O)C(C)(C)C)s1	10	1.2	6	-1.8*	/	7	599	260
CN1CCN(C2=C(Cl)C(=O)N(CCc3ccccc3)C2=O)CC1	3	-1.3	-2	-5.7*	/	9	376*	244
CCOC(=O)C(=O)Nc1ccc(S(=O)(=O)Nc2nccc(C)n2)cc1	/	/	-9	/	/	/	/	/
Cc1ccc(NC(=O)c2c(-c3c(F)cccc3Cl)noc2C)cc1F	5	0.26	-4	-14*	-0.17	-28	638	251
COc1ccc(C(=O)N=Nc2c(O)n(CN3CCN(C)CC3)c3ccc(Br)cc23)cc1	/	/	8	/	/	/	/	/
O=C(NCCN1CCCCCC1)c1ccc(CS(=O)(=O)c2ccc(Br)cc2)o1	3	-1.2	11	-3*	-0.063	10	470*	240
CCOC(=O)N1CCN(C(=O)c2ccc3nc(C)sc3c2)CC1	-17	-0.39	6	-0.66	-0.63	10	/	/
CC(C)(C)c1ccc(OCC(O)CS(=O)(=O)c2ccccn2)cc1 (stereo not drawn)	4	-0.43	0	-1.8*	1.9	10	660	262
CCOC(=O)c1ccccc1NC(=O)CN(c1ccc(OC)c(Cl)c1)S(=O)(=O)c1ccccc1	/	/	-8	/	/	/	/	/
